Here are results for 44 molecules from the M2OR odorant receptor database.

Settings in all cases: stereoisomer not certain
One experiment concerns the target T1, UniProt Q924H8.
T1 sequence (whole entry): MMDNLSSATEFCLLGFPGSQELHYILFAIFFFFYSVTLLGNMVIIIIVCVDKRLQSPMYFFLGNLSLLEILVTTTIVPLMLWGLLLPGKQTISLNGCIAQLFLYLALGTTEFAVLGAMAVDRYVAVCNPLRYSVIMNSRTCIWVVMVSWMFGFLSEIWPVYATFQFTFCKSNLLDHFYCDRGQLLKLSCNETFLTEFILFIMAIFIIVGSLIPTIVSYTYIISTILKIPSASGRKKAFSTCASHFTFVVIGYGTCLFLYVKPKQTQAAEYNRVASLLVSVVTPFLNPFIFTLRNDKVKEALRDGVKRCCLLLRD
In short, it runs like this:
(§1)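 Each receptor–molecule pair is labelled responsive or non-responsive (inactive) according to whether the original authors judged the measured signal statistically different from baseline. The data were taken from the main text and supplementary material of published papers and checked for typos and inconsistencies. Assay methods differed by source, with transient luciferase assays in mammalian cell lines being common.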

Another experiment addresses T2, UniProt Q920P2.
T2 sequence (whole entry): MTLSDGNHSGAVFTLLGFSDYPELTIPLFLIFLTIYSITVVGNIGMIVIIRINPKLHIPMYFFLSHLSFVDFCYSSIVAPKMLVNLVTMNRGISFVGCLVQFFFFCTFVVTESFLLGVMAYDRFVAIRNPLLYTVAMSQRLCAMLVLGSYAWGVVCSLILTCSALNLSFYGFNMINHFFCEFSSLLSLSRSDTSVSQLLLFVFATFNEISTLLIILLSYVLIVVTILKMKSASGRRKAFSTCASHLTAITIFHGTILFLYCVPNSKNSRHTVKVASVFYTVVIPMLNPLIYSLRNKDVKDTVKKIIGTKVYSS
A digest of the protocol: as §1

The target of another experiment is T3, UniProt Q9EPN9.
T3 sequence (whole entry): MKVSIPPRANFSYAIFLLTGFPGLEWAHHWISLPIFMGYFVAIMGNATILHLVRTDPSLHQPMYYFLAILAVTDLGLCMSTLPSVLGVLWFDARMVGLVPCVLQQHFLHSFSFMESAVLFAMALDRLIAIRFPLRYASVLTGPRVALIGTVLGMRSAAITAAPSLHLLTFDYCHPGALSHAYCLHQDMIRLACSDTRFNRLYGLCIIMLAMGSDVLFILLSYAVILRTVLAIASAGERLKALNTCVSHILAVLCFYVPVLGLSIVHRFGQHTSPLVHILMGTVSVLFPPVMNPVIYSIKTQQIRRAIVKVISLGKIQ
A digest of the protocol:
as §1

The next experiment has as its target UniProt Q9R0K2. A digest of the protocol:
as §1

The target of another experiment is T4, UniProt Q9WU86.
T4 sequence (whole entry): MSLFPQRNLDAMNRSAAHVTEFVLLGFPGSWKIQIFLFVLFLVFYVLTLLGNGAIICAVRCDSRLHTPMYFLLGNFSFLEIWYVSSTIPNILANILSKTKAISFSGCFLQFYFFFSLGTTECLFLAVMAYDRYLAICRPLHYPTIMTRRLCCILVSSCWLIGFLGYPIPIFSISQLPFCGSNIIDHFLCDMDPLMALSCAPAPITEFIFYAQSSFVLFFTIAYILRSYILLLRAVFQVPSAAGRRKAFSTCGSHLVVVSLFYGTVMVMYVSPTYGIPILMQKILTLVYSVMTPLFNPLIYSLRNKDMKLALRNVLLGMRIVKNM
In short, it runs like this: as §1

In the next experiment the target is UniProt Q9WVD9. In short, it runs like this:
as §1

Another experiment addresses T5, UniProt Q9WVN5.
T5 sequence (whole entry): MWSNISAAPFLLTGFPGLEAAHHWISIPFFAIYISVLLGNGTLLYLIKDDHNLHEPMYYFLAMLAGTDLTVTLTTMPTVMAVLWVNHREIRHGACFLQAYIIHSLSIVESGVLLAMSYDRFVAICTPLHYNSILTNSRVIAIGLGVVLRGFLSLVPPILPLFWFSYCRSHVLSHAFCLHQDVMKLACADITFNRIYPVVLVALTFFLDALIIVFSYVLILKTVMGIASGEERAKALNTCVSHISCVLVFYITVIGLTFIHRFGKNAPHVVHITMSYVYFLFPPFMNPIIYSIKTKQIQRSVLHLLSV
A digest of the protocol:
as §1

The next experiment concerns the target T6, UniProt Q924X8.
T6 sequence (whole entry): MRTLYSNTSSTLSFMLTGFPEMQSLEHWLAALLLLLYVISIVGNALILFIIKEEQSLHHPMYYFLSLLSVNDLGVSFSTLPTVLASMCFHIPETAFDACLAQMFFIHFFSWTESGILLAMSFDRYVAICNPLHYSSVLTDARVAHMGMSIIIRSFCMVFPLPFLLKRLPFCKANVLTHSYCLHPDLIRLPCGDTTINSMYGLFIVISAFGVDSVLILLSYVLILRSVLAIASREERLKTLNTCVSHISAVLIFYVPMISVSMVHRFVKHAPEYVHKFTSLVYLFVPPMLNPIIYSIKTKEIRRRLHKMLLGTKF
A digest of the protocol:
as §1

The next experiment concerns the target T7, UniProt Q9WU94.
T7 sequence (whole entry): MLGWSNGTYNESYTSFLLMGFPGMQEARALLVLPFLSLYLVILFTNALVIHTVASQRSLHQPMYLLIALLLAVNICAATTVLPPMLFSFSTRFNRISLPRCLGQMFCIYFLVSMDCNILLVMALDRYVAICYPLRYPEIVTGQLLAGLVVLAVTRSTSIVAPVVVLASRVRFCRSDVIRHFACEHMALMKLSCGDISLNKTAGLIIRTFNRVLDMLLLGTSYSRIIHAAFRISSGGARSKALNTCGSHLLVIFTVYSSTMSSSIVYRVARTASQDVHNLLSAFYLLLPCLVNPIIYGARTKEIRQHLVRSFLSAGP
In short, it runs like this:
as §1

The target in the next experiment is T8, UniProt Q9WVD7.
T8 sequence (whole entry): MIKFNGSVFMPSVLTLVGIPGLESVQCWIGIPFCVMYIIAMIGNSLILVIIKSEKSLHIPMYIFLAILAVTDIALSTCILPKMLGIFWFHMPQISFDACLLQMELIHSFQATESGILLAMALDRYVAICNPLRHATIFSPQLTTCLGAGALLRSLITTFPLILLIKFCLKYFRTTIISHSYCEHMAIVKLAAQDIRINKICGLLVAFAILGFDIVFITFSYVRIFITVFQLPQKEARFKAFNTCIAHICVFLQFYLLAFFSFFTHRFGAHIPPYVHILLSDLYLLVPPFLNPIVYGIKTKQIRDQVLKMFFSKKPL
A digest of the protocol: as §1

A further experiment deals with T9, UniProt Q99NH4.
T9 sequence (whole entry): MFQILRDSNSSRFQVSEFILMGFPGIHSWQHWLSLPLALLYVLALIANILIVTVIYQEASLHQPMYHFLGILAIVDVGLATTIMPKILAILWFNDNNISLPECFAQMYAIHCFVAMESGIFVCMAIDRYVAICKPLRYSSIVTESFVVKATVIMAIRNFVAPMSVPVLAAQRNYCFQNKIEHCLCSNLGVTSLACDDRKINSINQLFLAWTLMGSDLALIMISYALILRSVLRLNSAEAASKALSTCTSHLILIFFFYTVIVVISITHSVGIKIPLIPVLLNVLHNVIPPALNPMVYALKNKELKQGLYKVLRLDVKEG
In short, it runs like this:
as §1
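Further: active if original authors judged signal statistically different from baseline.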

Chain of UniProt Q9R0K2 (Q9R0K2 as listed by the source): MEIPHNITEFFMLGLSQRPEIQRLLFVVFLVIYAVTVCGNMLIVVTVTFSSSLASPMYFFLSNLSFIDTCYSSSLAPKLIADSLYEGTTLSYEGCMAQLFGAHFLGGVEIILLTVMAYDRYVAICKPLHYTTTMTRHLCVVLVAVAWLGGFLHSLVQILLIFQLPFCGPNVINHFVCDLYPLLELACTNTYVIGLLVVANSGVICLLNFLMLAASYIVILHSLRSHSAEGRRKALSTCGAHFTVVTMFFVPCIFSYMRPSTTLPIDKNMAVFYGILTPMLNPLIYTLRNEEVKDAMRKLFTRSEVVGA
Chain of UniProt Q9WVD9 (Q9WVD9 as listed by the source): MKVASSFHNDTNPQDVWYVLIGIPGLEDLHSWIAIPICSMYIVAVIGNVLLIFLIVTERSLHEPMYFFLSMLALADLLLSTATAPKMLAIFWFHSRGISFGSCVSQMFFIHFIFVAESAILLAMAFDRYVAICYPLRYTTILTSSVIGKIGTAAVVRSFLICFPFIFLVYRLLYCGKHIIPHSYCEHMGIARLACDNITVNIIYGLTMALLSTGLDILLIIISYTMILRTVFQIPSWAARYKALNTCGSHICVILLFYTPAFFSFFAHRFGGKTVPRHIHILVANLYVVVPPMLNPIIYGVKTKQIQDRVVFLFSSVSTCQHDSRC

On to `Cc1ccc(C(C)C)cc1`, for which the “odorant receptor agonist call” value with UniProt Q924H8 was “inactive”.
For the molecule `CC(=O)OC1(C)CCC23CC1C(C)(C)C2CCC3C` (centres undefined), in the experiment with UniProt Q924H8, the “odorant receptor agonist call” value was “active”.
For the molecule `CCCC(C)C(=O)OCC` (centres undefined), in the experiment with UniProt Q924H8, the “odorant receptor agonist call” value was “inactive”.
As to `CC(C=O)Cc1ccc(C(C)(C)C)cc1` (centres undefined), in the experiment with UniProt Q920P2, the “odorant receptor agonist call” value is “inactive”.
Take `CC(=O)OCCc1ccccc1`: the “odorant receptor agonist call” value with UniProt Q924H8 is “inactive”.
Consider `CC(C)=CCCC(C)=CCO`, for which the “odorant receptor agonist call” value in the experiment with UniProt Q920P2, with UniProt Q924H8, in the experiment with UniProt Q9EPN9, with UniProt Q9WU86, with UniProt Q9WVD9 and with UniProt Q9WVN5 was “inactive” each time. Moreover, the “odorant receptor agonist call” value with UniProt Q9R0K2 is “active”.
Regarding `CCCCCCC(C)O` (centres undefined), the “odorant receptor agonist call” value with UniProt Q924H8 is “inactive”.
As for `c1ccccc1`, the “odorant receptor agonist call” value with UniProt Q920P2, with UniProt Q924H8, in the experiment with UniProt Q9EPN9, with UniProt Q9R0K2, with UniProt Q9WU86 and with UniProt Q9WVD9 was “inactive” in each case. Besides, the “odorant receptor agonist call” value in the experiment with UniProt Q9WVN5 is “inactive”.
For the molecule `COc1cnccn1`, in the experiment with UniProt Q924H8, the “odorant receptor agonist call” value is “inactive”.
As to `C=CC(=O)CCCCC`, the “odorant receptor agonist call” value with UniProt Q924H8 is “inactive”.
For `Cc1ccc(C(C)C)c(O)c1`, the “odorant receptor agonist call” value with UniProt Q924H8 is “inactive”.
Same read-out and setting: with `CC1CCC(C(C)C)C(=O)C1` (centres undefined) the entry was “inactive”.
Consider `CCSSCC`, for which the “odorant receptor agonist call” value in the experiment with UniProt Q924H8 is “inactive”.
On the same count and under the same terms, with `CCC(C)c1nccnc1OC` (centres undefined) the entry was “inactive”; with `O=C(OCc1ccccc1)c1ccccc1O`, “inactive”.
Regarding `CC=Cc1ccc(OC)cc1`, the “odorant receptor agonist call” value with UniProt Q924H8 was “inactive”.
On the same count and under the same terms, with `CCCCCC(C)O` (centres undefined) the entry was “inactive”.
Take `C=C(C)C1CCC2(C)OC2C1` (centres undefined): in the experiment with UniProt Q924H8, the “odorant receptor agonist call” value is “inactive”.
Still for that read-out and setting: with `c1ccc2ncccc2c1` the entry was “inactive”.
Same read-out and setting: with `CCCCCCCCCCCO` the entry was “inactive”.
Take `COc1cc(C=O)cc(OC)c1O`: the “odorant receptor agonist call” value in the experiment with UniProt Q920P2 was “inactive”.
For `C=C(C)C1CCC(C)C(O)C1` (centres undefined), in the experiment with UniProt Q924H8, the “odorant receptor agonist call” value was “inactive”.
Turning to `Cc1occc1SSc1ccoc1C`, in the experiment with UniProt Q924H8, the “odorant receptor agonist call” value is “inactive”.
The same measure, in the same setting: with `CCC=CCCC=CC=O` the entry was “inactive”; with `CCCCCCCCOC=O`, “inactive”; with `C=CC(=C)CCC=C(C)C`, “inactive”.
On the same count and under the same terms, with `CC=CC(=O)C1=C(C)CCCC1(C)C` the entry was “inactive”; with `C1CCOC1`, “inactive”; with `Cc1ccc2c(c1)OCC(=O)CO2`, “inactive”.
On the same count and under the same terms, with `C=CC(C)=CCC=C(C)CCC=C(C)C` the entry was “inactive”; with `CC(C)CS`, “inactive”; with `OCCc1ccccc1`, “inactive”.
In the case of `CC(=O)C=CC1=C(C)CCCC1(C)C`, in the experiment with UniProt Q924H8, the “odorant receptor agonist call” value was “inactive”.
Regarding `COc1cc(C(=O)O)ccc1O`, the “odorant receptor agonist call” value in the experiment with UniProt Q920P2, with UniProt Q924H8, in the experiment with UniProt Q9EPN9, in the experiment with UniProt Q9R0K2, with UniProt Q9WU86 and in the experiment with UniProt Q9WVD9 was “inactive” throughout. Further, in the experiment with UniProt Q9WVN5, the “odorant receptor agonist call” value is “inactive”.
Regarding `Cc1ccccc1OC(=O)C(C)C`, the “odorant receptor agonist call” value with UniProt Q924H8 is “inactive”.
Still for that read-out and setting: with `CCOC(=O)C(C)CC` (centres undefined) the entry was “inactive”; with `C=C(C)C1CC=C(C)CC1` (centres undefined), “inactive”.
Regarding `CCCCCCCCCS`, the “odorant receptor agonist call” value in the experiment with UniProt Q924H8 is “active”. For the same molecule, the “odorant receptor agonist call” value in the experiment with UniProt Q9EPN9, with UniProt Q9R0K2, with UniProt Q9WU86, in the experiment with UniProt Q9WVD9 and with UniProt Q9WVN5 was “inactive” throughout.
Regarding `CC(=O)C1(C)CC2=C(CCCC2(C)C)CC1C` (centres undefined), the “odorant receptor agonist call” value in the experiment with UniProt Q924H8 was “inactive”.
For the molecule `CCCCCCCCO`, the “odorant receptor agonist call” value with UniProt Q924H8, with UniProt Q924X8, with UniProt Q9EPN9, in the experiment with UniProt Q9R0K2, with UniProt Q9WU86 and with UniProt Q9WU94 was “inactive” each time. The “odorant receptor agonist call” value in the experiment with UniProt Q9WVD9 and with UniProt Q9WVN5 was “inactive” in each case. The “odorant receptor agonist call” value with UniProt Q9WVD7 was “active”.
`CCCCC(=O)O`: the “odorant receptor agonist call” value with UniProt Q924H8, in the experiment with UniProt Q924X8, with UniProt Q99NH4, with UniProt Q9EPN9, with UniProt Q9R0K2 and with UniProt Q9WU86 was “inactive” throughout. In addition, the “odorant receptor agonist call” value with UniProt Q9WU94, in the experiment with UniProt Q9WVD7 and in the experiment with UniProt Q9WVD9 was “inactive” in each case. Further, in the experiment with UniProt Q9WVN5, the “odorant receptor agonist call” value was “active”.
With `CCCCC=O`, the “odorant receptor agonist call” value in the experiment with UniProt Q924H8, with UniProt Q99NH4 and with UniProt Q9WU94 was “inactive” each time.
Take `CCCCCCCCCCO`: the “odorant receptor agonist call” value with UniProt Q924H8, with UniProt Q99NH4, with UniProt Q9EPN9, with UniProt Q9R0K2, with UniProt Q9WU86 and with UniProt Q9WVD9 was “inactive” in each case. The “odorant receptor agonist call” value with UniProt Q9WVN5 was “inactive”.
On to `CCCCCCCCCC(=O)[O-].[H+]`, for which the “odorant receptor agonist call” value with UniProt Q924H8, with UniProt Q99NH4, with UniProt Q9EPN9, in the experiment with UniProt Q9R0K2, with UniProt Q9WU86 and with UniProt Q9WU94 was “inactive” throughout. Also, the “odorant receptor agonist call” value with UniProt Q9WVD9 and in the experiment with UniProt Q9WVN5 was “inactive” throughout.
